How the values were obtained:
[1] = Volume of distribution at steady state in mouse at 1 mg/kg, iv and 5 mg/kg, po; type: ADME, organism-based; conditions: in vivo, read-out: Vdss
How it was run: (§1)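 Single-compound PK. Intravenous dose 1 mg/kg given as a 60% PEG solution. Oral dose 5 mg/kg given as an aqueous suspension in 1% methylcellulose. Plasma clearance, steady-state volume of distribution, half-life and oral bioavailability were determined from these doses.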

[2] = biological target: Mitogen-activated protein kinase kinase kinase 10 (Homo sapiens, UniProt Q02779); experiment: Inhibition of MLK2 (unknown origin)
Chain of Mitogen-activated protein kinase kinase kinase 10 (Q02779 whole entry): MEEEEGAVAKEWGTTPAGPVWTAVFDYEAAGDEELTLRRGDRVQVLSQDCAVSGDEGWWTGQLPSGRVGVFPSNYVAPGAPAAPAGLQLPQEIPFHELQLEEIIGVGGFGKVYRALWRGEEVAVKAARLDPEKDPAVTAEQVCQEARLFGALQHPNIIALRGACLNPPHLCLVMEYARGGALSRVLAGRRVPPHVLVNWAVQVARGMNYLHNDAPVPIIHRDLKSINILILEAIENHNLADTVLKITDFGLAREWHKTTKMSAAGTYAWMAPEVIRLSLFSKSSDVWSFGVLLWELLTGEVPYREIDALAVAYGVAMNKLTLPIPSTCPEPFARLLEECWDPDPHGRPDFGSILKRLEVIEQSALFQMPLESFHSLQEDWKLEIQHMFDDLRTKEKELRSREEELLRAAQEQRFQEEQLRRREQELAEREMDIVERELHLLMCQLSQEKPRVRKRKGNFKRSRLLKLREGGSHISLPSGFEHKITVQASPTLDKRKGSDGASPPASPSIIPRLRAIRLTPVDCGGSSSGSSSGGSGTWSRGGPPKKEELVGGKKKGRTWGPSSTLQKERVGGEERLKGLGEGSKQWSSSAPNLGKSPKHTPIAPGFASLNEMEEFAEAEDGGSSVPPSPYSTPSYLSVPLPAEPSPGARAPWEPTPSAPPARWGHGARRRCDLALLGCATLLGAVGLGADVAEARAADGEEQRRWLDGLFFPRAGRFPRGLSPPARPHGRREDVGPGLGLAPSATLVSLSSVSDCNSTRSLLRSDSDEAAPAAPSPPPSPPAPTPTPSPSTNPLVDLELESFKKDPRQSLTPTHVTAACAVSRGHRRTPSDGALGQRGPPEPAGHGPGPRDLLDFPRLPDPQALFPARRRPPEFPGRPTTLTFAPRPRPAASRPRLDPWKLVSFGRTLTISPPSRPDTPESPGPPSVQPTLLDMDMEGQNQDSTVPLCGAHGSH

[3] = biological target: Mitogen-activated protein kinase 9 (Homo sapiens, UniProt P45984); experiment: Inhibition of JNK2 (unknown origin)
Chain of Mitogen-activated protein kinase 9 (P45984 whole entry): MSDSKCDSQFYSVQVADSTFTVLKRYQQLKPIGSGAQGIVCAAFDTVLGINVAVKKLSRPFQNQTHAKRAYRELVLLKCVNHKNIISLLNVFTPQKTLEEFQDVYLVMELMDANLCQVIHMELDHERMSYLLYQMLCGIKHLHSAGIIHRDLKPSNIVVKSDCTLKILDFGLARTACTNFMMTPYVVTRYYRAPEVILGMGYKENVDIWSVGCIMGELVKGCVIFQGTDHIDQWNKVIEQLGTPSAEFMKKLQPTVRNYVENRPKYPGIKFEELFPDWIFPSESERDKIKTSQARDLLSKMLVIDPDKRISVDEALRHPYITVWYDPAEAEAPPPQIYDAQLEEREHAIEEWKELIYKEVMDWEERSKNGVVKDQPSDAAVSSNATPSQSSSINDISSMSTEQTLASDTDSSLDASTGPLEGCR

[4] = Plasma clearance in dog at 1 mg/kg, iv and 5 mg/kg, po; type: ADME, organism-based, Canis lupus familiaris; how it was run: as §1
[5] = biological target: Mitogen-activated protein kinase 8 (Homo sapiens, UniProt P45983); experiment: Inhibition of JNK1 (unknown origin)
Chain of Mitogen-activated protein kinase 8 (P45983 whole entry): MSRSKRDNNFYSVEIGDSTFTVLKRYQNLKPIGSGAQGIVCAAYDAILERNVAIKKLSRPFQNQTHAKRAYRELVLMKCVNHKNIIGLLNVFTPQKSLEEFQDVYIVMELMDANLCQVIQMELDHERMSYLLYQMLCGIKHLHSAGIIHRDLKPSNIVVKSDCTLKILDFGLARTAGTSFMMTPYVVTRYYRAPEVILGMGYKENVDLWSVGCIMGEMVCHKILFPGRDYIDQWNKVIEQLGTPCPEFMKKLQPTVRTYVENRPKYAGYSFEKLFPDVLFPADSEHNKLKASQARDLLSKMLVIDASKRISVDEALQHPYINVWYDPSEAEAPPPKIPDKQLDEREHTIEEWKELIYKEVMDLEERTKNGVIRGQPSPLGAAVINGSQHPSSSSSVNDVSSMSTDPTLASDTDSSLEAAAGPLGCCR

[6] = tested on: T1, Receptor-type tyrosine-protein kinase FLT3 (Homo sapiens), P36888 [D835Y]; experiment: Inhibition of Flt3 D835Y mutant (unknown origin) at 0.1 uM
T1 sequence (whole entry): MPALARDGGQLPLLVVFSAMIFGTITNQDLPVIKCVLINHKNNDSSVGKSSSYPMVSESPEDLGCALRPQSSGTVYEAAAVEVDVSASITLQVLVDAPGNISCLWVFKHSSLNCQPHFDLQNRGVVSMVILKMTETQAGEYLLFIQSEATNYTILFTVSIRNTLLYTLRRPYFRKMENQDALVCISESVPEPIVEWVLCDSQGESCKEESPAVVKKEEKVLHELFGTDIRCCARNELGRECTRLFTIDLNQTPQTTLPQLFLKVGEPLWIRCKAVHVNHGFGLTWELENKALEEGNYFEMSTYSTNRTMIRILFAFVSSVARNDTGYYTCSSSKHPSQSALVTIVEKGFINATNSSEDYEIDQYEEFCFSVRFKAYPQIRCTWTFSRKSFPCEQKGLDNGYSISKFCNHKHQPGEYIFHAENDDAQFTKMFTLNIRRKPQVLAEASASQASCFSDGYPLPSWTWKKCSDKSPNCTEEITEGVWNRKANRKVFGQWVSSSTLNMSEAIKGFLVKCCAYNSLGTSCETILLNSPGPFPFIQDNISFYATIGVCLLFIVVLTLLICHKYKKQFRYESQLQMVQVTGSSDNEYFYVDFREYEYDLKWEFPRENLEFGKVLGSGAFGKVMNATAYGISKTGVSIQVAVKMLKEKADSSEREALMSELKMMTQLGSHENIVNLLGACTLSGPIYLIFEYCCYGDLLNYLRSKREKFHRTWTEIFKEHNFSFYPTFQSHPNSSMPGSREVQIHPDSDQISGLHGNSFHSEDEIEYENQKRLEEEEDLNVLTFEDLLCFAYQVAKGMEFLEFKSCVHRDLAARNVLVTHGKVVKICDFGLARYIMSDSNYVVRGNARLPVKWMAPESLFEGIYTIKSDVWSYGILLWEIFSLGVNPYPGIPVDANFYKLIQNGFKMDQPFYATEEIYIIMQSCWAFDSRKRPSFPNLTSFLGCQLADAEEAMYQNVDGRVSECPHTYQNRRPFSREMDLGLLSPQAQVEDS
How it was run: (§2)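 Kinase selectivity panel of 298 kinases, test compound at 0.1 μM, percent inhibition reported.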

[7] = Half life in cynomolgus monkey at 1 mg/kg, iv and 5 mg/kg, po; type: ADME, organism-based, Macaca fascicularis; conditions: in vivo; how it was run: as §1
[8] = biological target: Proto-oncogene tyrosine-protein kinase Src (Homo sapiens) (UniProt P12931); experiment: Inhibition of Src (unknown origin) at 0.1 uM; how it was run: as §2
Chain of Proto-oncogene tyrosine-protein kinase Src (Homo sapiens) (P12931 2-536 limits assumed): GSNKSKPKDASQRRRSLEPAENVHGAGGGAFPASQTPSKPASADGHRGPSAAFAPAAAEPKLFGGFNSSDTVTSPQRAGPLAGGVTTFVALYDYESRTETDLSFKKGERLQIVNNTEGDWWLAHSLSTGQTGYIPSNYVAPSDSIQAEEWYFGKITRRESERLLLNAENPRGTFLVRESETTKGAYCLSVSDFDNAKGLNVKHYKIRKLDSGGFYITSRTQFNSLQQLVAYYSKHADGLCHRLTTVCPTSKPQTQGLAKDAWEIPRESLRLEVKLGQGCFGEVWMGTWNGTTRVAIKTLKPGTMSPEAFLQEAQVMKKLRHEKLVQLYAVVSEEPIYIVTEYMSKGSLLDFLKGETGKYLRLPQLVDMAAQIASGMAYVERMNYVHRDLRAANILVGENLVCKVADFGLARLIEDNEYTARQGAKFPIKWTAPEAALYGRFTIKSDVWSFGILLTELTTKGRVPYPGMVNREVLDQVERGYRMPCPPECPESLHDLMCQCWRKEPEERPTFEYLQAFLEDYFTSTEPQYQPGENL

[9] = Plasma clearance in mouse at 1 mg/kg, iv and 5 mg/kg, po; type: ADME, organism-based; how it was run: as §1
[10] = tested on: Mus musculus; experiment: Neuroprotective activity against po dosed C57Bl/6 mouse optic nerve crush model assessed as reduction of phosphorylated c-Jun level in retina administered 30 mins prior to nerve crush injury measured after 6 hrs by MSD ELISA; type: functional, organism-based
How it was run: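 C57Bl/6 mice dosed orally at two dose levels (MCT suspension) or vehicle, 30 min before optic nerve crush. Retinal p-c-Jun measured 6 h post-injury by MSD ELISA, expressed relative to uncrushed vehicle controls. N = 5 vehicle, 6 per treated group. Mean ± SEM.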

[11] = Plasma clearance in rat at 1 mg/kg, iv and 5 mg/kg, po; type: ADME, organism-based; how it was run: as §1
[12] = biological target: T2, Dual specificity mitogen-activated protein kinase kinase 7 (Homo sapiens, UniProt O14733); experiment: Inhibition of MKK7 (unknown origin)
T2 sequence (O14733 whole entry): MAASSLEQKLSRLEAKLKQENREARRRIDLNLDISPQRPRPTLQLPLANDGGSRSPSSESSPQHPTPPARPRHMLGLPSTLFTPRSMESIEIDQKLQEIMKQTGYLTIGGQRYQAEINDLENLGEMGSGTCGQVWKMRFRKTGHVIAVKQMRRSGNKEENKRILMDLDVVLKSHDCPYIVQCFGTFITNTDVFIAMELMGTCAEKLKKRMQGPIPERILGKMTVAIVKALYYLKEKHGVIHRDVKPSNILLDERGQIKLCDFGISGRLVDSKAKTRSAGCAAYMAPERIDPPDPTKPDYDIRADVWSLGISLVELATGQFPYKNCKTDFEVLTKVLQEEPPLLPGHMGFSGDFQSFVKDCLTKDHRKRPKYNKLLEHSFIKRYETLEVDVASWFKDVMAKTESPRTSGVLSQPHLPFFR

[13] = Oral bioavailability in rat at 5 mg/kg; type: ADME, organism-based; conditions: in vivo; how it was run: as §1
[14] = Volume of distribution at steady state in cynomolgus monkey at 1 mg/kg, iv and 5 mg/kg, po; type: ADME, organism-based, Macaca fascicularis; conditions: in vivo, read-out: Vdss; how it was run: as §1
[15] = biological target: T3, Dual specificity mitogen-activated protein kinase kinase 4 (Homo sapiens, UniProt P45985); experiment: Inhibition of MKK4 (unknown origin)
T3 sequence (P45985 whole entry): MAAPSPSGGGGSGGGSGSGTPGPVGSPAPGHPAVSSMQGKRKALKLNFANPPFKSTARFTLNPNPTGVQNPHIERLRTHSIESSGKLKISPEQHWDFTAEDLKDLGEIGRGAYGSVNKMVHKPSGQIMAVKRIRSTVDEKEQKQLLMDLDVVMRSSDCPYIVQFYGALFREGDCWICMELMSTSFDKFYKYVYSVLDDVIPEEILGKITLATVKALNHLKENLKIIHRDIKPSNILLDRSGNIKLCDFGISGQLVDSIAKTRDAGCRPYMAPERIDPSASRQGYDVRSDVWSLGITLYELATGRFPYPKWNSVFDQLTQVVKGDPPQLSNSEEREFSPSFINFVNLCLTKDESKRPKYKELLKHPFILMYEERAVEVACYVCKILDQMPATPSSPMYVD

[16] = Oral bioavailability in cynomolgus monkey at 5 mg/kg; type: ADME, organism-based, Macaca fascicularis; conditions: in vivo; how it was run: as §1
[17] = biological target: Mitogen-activated protein kinase kinase kinase 9 (Homo sapiens, UniProt P80192); experiment: Inhibition of MLK1 (unknown origin)
Chain of Mitogen-activated protein kinase kinase kinase 9 (P80192 whole entry): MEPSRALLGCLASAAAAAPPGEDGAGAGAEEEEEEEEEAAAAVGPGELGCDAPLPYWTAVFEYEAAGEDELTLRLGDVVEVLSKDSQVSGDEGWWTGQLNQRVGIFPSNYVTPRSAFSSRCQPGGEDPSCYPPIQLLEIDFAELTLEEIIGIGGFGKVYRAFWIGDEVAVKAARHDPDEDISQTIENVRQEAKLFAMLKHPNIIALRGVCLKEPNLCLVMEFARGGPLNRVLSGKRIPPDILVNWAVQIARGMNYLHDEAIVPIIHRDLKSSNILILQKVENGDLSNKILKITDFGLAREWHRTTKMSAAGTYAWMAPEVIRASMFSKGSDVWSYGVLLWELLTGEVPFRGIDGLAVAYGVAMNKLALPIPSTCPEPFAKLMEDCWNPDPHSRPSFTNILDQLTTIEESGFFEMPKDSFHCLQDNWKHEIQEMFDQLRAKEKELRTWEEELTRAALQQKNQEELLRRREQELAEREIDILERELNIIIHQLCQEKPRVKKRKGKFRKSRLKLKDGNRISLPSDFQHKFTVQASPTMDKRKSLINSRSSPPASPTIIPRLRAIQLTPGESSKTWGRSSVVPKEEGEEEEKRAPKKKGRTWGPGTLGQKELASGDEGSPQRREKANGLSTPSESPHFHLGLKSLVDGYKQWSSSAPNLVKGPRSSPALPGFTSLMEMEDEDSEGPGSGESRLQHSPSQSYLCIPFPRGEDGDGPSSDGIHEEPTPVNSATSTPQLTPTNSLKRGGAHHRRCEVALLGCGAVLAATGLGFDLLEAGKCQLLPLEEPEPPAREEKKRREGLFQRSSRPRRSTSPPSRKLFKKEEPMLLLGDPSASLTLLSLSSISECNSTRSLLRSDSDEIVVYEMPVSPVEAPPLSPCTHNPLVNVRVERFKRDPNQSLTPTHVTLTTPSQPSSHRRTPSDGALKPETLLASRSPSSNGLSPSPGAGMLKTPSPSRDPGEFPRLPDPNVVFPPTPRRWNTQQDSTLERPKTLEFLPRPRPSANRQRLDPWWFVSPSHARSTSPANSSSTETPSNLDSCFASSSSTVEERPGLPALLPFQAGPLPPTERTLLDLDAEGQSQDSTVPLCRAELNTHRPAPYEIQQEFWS

[18] = biological target: Tyrosine-protein kinase Lck (Homo sapiens) (UniProt P06239); experiment: Inhibition of LCK (unknown origin) at 0.1 uM; how it was run: as §2
Chain of Tyrosine-protein kinase Lck (Homo sapiens) (P06239 2-509 limits assumed): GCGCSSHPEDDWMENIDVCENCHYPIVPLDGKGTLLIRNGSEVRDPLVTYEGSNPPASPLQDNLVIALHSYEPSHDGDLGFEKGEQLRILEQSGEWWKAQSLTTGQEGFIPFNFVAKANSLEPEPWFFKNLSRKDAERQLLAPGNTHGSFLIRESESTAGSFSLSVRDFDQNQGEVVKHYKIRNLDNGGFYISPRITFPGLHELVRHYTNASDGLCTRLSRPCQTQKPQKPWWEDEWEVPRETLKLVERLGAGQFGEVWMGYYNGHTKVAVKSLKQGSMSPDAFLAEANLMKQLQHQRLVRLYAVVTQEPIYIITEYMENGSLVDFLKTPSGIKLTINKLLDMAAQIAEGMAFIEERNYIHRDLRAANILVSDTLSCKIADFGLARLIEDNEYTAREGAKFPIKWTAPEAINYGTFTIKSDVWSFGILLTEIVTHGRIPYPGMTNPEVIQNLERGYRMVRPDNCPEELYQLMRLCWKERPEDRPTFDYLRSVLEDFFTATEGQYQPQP

[19] = biological target: Mitogen-activated protein kinase kinase kinase 11 (Homo sapiens, UniProt Q16584); experiment: Inhibition of MLK3 (unknown origin)
Chain of Mitogen-activated protein kinase kinase kinase 11 (Q16584 whole entry): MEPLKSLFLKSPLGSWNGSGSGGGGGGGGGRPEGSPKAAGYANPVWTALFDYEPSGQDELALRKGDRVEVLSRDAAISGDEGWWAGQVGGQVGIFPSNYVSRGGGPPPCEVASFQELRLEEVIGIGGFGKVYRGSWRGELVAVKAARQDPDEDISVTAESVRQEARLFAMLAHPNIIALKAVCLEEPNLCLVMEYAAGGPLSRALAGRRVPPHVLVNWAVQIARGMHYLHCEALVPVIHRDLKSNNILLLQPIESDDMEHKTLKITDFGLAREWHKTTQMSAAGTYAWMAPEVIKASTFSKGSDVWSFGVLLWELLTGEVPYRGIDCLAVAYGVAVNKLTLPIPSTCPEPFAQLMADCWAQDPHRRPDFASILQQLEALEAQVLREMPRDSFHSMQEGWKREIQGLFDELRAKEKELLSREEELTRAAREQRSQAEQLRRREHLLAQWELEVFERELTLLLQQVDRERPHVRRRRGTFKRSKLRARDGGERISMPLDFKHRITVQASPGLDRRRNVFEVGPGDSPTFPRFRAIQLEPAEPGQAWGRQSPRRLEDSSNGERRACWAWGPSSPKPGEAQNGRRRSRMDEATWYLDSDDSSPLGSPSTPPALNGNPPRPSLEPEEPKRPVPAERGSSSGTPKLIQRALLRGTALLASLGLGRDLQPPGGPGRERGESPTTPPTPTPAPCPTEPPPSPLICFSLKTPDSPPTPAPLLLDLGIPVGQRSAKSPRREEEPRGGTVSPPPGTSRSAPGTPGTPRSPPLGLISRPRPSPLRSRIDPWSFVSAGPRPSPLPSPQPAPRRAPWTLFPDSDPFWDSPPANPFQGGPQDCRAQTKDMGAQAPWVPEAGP

Vd [1]: 2.5 L/kg
IC50 [2]: 0.767 µM
IC50 [3]: 0.514 µM
clearance [4]: 41 mL/min/kg
IC50 [5]: 0.129 µM
inhibition [6]: > 80%
half-life [7]: 2.4 h
inhibition [8]: > 80%
clearance [9]: 56 mL/min/kg
clearance [11]: 30 mL/min/kg
IC50 [12]: > 5 µM
bioavailability [13]: 63%
Vd [14]: 3.1 L/kg
IC50 [15]: > 5 µM
bioavailability [16]: 19%
IC50 [17]: 0.0678 µM
inhibition [18]: > 80%
IC50 [19]: 0.602 µM
Compound: N#Cc1ccnc(Nc2cc(C3CCN(C4COC4)CC3)cc(N3CCC(F)(F)C3)n2)c1
Activity [10]: Dose-dependent effect
